Molecules are shown by their SMILES.

Experimental findings from ChEMBL document CHEMBL1125249, “Structure-affinity relationships of 12-sulfonyl derivatives of 5,8,8a,9,10,11,12,12a,13,13a-decahydro-6H-isoquino[2,1-g][1 ,6] naphthyridines at alpha-adrenoceptors” (J Med Chem, 1991) are described below.

Experiment [1] deals with T1, Adrenergic receptor alpha-2 (Rattus norvegicus) (UniProt P22086+P19328+P22909).
The next experiment is filed under the species Cavia porcellus. In words: In vitro reversal of inhibitory effect of UK - 14304 on the contractile response of guinea pig ileum to field stimulation. The format is functional, organism-based. The following applies: read-out: pA2 (converted). The method, boiled down:
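Ileum from female Dunkin-Hartley guinea pigs (250-300 g) held in Tyrode solution at 37 °C, gassed with O2, under 1 g tension. Field stimulation at 0.1 Hz (1-ms pulses, supramaximal voltage), with isometric contractions recorded. Cumulative UK-14304 curves were run, the second taken as control. Antagonist was then applied for 40 min before repeat agonist curves.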

The target in experiment [2] is T2, Adrenergic receptor alpha-2 (Rattus norvegicus, UniProt P22086+P19328+P22909).
T2 sequence (P22086 whole entry): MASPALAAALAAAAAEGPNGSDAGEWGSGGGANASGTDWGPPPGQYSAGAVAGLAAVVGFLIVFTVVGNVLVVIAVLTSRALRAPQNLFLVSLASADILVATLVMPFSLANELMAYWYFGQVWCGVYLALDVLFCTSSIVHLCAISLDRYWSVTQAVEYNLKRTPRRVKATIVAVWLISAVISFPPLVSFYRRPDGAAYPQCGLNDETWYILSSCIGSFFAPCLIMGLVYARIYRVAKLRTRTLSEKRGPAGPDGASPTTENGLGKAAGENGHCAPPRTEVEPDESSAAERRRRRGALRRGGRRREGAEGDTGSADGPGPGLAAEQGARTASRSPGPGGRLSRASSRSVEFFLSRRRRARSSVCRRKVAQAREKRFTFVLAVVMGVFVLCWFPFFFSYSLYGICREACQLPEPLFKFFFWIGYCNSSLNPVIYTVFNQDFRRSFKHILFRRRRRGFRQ
T2 sequence (P19328 whole entry): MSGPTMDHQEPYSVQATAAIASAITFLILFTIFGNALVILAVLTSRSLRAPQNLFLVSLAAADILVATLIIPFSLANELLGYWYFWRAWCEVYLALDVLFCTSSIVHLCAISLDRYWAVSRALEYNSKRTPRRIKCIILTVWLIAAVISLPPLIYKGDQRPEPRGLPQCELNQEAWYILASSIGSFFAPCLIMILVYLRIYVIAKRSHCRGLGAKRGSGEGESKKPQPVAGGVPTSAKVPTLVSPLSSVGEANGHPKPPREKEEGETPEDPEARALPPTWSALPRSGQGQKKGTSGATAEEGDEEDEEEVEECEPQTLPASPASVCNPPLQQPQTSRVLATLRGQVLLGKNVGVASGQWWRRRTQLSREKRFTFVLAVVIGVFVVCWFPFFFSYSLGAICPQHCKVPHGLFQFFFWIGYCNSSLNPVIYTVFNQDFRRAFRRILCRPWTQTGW
T2 sequence (P22909 whole entry): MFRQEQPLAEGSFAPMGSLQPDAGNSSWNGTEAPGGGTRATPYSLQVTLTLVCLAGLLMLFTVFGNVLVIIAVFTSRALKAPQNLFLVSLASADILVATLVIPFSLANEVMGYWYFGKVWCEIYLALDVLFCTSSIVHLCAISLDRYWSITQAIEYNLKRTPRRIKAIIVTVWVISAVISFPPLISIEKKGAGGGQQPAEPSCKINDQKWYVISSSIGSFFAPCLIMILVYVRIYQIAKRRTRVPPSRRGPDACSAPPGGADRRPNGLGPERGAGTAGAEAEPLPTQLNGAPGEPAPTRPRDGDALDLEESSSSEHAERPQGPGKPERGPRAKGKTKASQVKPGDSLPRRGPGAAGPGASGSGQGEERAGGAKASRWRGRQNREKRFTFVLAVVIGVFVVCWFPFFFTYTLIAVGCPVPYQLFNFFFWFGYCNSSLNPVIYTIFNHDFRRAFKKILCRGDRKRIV
The experiment can be described thus: Binding affinity to alpha-2 adrenergic receptor determined by measurement of [3H]yohimbine displacement from rat cortical membrane.

Experiment [3] concerns the target T1, Adrenergic receptor alpha-2 (Rattus norvegicus). This is another data set of the same source.
Experiment [4] deals with T3, Adrenergic receptor alpha-1 (Rattus norvegicus, UniProt P15823+P23944+P43140).
T3 sequence (P15823 whole entry): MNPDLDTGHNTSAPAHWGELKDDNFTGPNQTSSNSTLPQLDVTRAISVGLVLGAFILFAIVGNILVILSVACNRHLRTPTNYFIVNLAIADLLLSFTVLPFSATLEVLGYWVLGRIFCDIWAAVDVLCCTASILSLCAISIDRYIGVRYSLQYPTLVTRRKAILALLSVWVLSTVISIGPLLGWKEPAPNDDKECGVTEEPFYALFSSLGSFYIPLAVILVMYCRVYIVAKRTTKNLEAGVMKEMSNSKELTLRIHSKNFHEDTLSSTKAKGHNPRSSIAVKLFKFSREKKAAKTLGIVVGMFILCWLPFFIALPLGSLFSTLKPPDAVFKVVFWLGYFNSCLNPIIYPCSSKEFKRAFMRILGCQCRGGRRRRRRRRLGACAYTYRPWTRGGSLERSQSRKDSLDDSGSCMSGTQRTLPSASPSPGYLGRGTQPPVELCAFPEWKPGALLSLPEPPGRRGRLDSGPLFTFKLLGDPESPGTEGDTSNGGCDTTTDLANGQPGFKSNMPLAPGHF
T3 sequence (P23944 whole entry): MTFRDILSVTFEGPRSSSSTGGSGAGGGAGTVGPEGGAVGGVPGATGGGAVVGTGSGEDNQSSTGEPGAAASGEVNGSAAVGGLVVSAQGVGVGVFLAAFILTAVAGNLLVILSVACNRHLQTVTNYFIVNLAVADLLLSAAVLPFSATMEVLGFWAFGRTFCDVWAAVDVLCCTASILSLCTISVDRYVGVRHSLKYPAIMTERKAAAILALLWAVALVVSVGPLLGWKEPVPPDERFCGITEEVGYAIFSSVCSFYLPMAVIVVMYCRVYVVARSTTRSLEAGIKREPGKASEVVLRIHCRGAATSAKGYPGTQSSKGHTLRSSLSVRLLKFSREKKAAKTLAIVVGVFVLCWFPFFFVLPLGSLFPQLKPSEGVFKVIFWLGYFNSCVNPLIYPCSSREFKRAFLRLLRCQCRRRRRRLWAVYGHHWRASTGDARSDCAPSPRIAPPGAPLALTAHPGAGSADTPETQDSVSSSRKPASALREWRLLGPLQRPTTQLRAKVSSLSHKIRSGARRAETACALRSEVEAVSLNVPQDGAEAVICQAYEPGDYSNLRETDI
T3 sequence (P43140 whole entry): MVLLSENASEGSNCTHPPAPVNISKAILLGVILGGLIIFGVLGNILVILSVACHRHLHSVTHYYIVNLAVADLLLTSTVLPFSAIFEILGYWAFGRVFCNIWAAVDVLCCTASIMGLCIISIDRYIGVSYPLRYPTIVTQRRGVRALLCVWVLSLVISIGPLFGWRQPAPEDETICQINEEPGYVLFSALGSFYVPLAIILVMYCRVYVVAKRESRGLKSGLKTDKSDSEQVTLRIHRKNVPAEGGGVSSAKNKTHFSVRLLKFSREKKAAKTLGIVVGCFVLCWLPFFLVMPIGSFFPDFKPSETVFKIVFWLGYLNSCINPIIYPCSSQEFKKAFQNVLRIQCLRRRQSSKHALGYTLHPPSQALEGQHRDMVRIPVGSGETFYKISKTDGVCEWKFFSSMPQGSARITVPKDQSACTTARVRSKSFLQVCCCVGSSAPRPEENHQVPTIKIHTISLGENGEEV
The experiment can be described thus: Binding affinity to alpha-1 adrenergic receptor determined by measurement of [3H]prazosin displacement from rat cortical membrane. The method in brief:
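Male Sprague-Dawley rat (150-200 g) cerebral cortex membranes, washed in 50 mM Tris-HCl/0.5 mM EDTA pH 7.4. 250 µg membrane protein incubated with 0.5 nM [3H]prazosin for 30 min at 25 °C in a 0.5 mL volume. Nonspecific binding defined by 10 µM phentolamine. IC50 estimated graphically; Ki calculated by Cheng-Prusoff.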

With `CCS(=O)(=O)N1CCC[C@@H]2CN3CCc4ccccc4[C@@H]3C[C@@H]21`, the ID50 in experiment [1] was 1.1 mg/kg; in experiment [3], 0.019 mg/kg. The Kb in the experiment filed under Cavia porcellus is 5.01 nM. The “Log Ki” value was -8.82 in experiment [2] and -4.97 in experiment [4].
In the same order, the values of `COc1ccc2c(c1)CCN1C[C@H]3CCCN(S(=O)(=O)N(C)C)[C@@H]3C[C@@H]21` are 0.17 mg/kg, 0.027 mg/kg, 0.501 nM, -8.97 and -5.57.
In the same order, the values of `COc1ccc2c(c1)CCN1C[C@@H]3CCCN(S(C)(=O)=O)[C@@H]3C[C@H]21` are more than 10 mg/kg, more than 10 mg/kg, 316 nM, -6.32 and less than -5.
Taken in the same sequence, the figures for `CCCCS(=O)(=O)N1CCC[C@@H]2CN3CCc4ccccc4[C@@H]3C[C@@H]21` were 0.9 mg/kg, 0.036 mg/kg, 1.26 nM, -8.9 and -5.64.
As for `COc1ccc2c(c1)CCN1C[C@H]3CCCN(S(C)(=O)=O)[C@H]3C[C@@H]21` [DELEQUAMINE], the ID50 in experiment [1] came out at 0.21 mg/kg; in experiment [3], 0.013 mg/kg. For the same compound, the Kb in the experiment filed under Cavia porcellus was 0.2 nM. Moreover, the “Log Ki” value was -9.18 in experiment [2] and -4.99 in experiment [4].
Taken in the same sequence, the figures for `CS(=O)(=O)N1CCC[C@@H]2CN3CCc4cc5c(cc4[C@@H]3C[C@@H]21)OCO5` were 0.76 mg/kg, 0.06 mg/kg, 1 nM, -9.18 and -5.14.
Take `CC(C)CS(=O)(=O)N1CCC[C@@H]2CN3CCc4ccccc4[C@@H]3C[C@@H]21`: the figures for the ID50 in experiment [1] and in experiment [3] were 0.85 mg/kg and 0.034 mg/kg, respectively. Moreover, the Kb in the experiment listed under Cavia porcellus was 0.316 nM. The entries for the “Log Ki” value in experiment [2] and in experiment [4] were -8.77 and -5.37, respectively.
As for `CCCS(=O)(=O)N1CCC[C@@H]2CN3CCc4ccccc4[C@@H]3C[C@@H]21`, the ID50 in experiment [1] is 1.4 mg/kg; in experiment [3], 0.019 mg/kg. For the same compound, in the experiment filed under Cavia porcellus, the Kb was 0.398 nM. The “Log Ki” value is listed as -8.73 in experiment [2] and -5.29 in experiment [4].
Taken in the same sequence, the figures for `COc1ccc(S(=O)(=O)N2CCC[C@@H]3CN4CCc5ccccc5[C@@H]4C[C@@H]32)cc1` were more than 3 mg/kg, 0.18 mg/kg, 1.58 nM, -9.34 and -5.31.
